Values belong to the compound of their own block, whether it stands above or below them.
Assays:
[1] = Metabolic stability in mouse liver microsomes assessed as parent compound remaining at 1 uM measured upto 60 mins in presence of NADPH by LC-MS/MS analysis; type: ADME, Microsome; conditions: read-out: Stabilty
[2] = Metabolic stability in rat liver microsomes assessed as parent compound remaining at 1 uM measured upto 60 mins in presence of NADPH by LC-MS/MS analysis; type: ADME, Microsome; conditions: read-out: Stabilty
[3] = Metabolic stability in human liver microsomes assessed as parent compound remaining at 1 uM measured upto 60 mins in presence of NADPH by LC-MS/MS analysis; type: ADME, Microsome; conditions: read-out: Stabilty
[4] = in vitro; conditions: human, Caco-2
[5] = Initial plasma concentration in CD1 mouse at 3 mg/kg, iv by LC-MS/MS analysis; type: ADME, organism-based
[6] = Initial plasma concentration in Wistar rat at 3 mg/kg, iv by LC-MS/MS analysis; type: ADME, organism-based
[7] = Initial plasma concentration in dog at 1 mg/kg, iv by LC-MS/MS analysis; type: ADME, organism-based, Canis lupus familiaris
[8] = AUC (0 to t) in CD-1 mouse at 3 mg/kg, iv measured up to 24 hrs by LC-MS/MS analysis; type: ADME, organism-based; design: route intravenous, dose 3 mg/kg, time <=24; conditions: in vivo
[9] = AUC (0 to t) in Wistar rat at 3 mg/kg, iv measured up to 24 hrs by LC-MS/MS analysis; type: ADME, organism-based; design: route intravenous, dose 3 mg/kg, time <=24; conditions: in vivo
[10] = AUC (0 to t) in dog at 1 mg/kg, iv measured up to 24 hrs by LC-MS/MS analysis; type: ADME, organism-based, Canis lupus familiaris; design: route intravenous, dose 1 mg/kg, time <=24; conditions: in vivo
[11] = Volume of distribution in CD1 mouse at 3 mg/kg, iv measured up to 24 hrs by LC-MS/MS analysis; type: ADME, organism-based; conditions: in vivo
[12] = Volume of distribution in Wistar rat at 3 mg/kg, iv measured up to 24 hrs by LC-MS/MS analysis; type: ADME, organism-based; conditions: in vivo
[13] = Volume of distribution in dog at 1 mg/kg, iv measured up to 24 hrs by LC-MS/MS analysis; type: ADME, organism-based, Canis lupus familiaris; conditions: in vivo
[14] = Clearance in CD1 mouse at 3 mg/kg, iv measured up to 24 hrs by LC-MS/MS analysis; type: ADME, organism-based; conditions: in vivo
[15] = Clearance in Wistar rat at 3 mg/kg, iv measured up to 24 hrs by LC-MS/MS analysis; type: ADME, organism-based; conditions: in vivo
[16] = Clearance in dog at 1 mg/kg, iv measured up to 24 hrs by LC-MS/MS analysis; type: ADME, organism-based, Canis lupus familiaris; conditions: in vivo
[17] = Half life in CD1 mouse at 3 mg/kg, iv measured up to 24 hrs by LC-MS/MS analysis; type: ADME, organism-based; conditions: in vivo
[18] = Half life in Wistar rat at 3 mg/kg, iv measured up to 24 hrs by LC-MS/MS analysis; type: ADME, organism-based; conditions: in vivo
[19] = Half life in dog at 1 mg/kg, iv measured up to 24 hrs by LC-MS/MS analysis; type: ADME, organism-based, Canis lupus familiaris; conditions: in vivo
[20] = Cmax in CD1 mouse at 10 mg/kg, po measured up to 24 hrs by LC-MS/MS analysis; type: ADME, organism-based; design: route oral, dose 10 mg/kg, time <=24; conditions: in vivo
[21] = Cmax in Wistar rat at 10 mg/kg, po measured up to 24 hrs by LC-MS/MS analysis; type: ADME, organism-based; design: route oral, dose 10 mg/kg, time <=24; conditions: in vivo
[22] = Cmax in dog at 10 mg/kg, po measured up to 24 hrs by LC-MS/MS analysis; type: ADME, organism-based, Canis lupus familiaris; design: route oral, dose 10 mg/kg, time <=24; conditions: in vivo
[23] = AUC (0 to t) in CD-1 mouse at 10 mg/kg, po measured up to 24 hrs by LC-MS/MS analysis; type: ADME, organism-based; design: route oral, dose 10 mg/kg, time <=24; conditions: in vivo
[24] = AUC (0 to t) in Wistar rat at 10 mg/kg, po measured up to 24 hrs by LC-MS/MS analysis; type: ADME, organism-based; design: route oral, dose 10 mg/kg, time <=24; conditions: in vivo
[25] = AUC (0 to t) in dog at 10 mg/kg, po measured up to 24 hrs by LC-MS/MS analysis; type: ADME, organism-based, Canis lupus familiaris; design: route oral, dose 10 mg/kg, time <=24; conditions: in vivo
[26] = Tmax in CD1 mouse at 10 mg/kg, po measured up to 24 hrs by LC-MS/MS analysis; type: ADME, organism-based; conditions: in vivo
[27] = Tmax in Wistar rat at 10 mg/kg, po measured up to 24 hrs by LC-MS/MS analysis; type: ADME, organism-based; conditions: in vivo
[28] = Tmax in dog at 10 mg/kg, po measured up to 24 hrs by LC-MS/MS analysis; type: ADME, organism-based, Canis lupus familiaris; conditions: in vivo
[29] = Oral bioavailability in CD1 mouse at 10 mg/kg measured up to 24 hrs by LC-MS/MS analysis; type: ADME, organism-based; conditions: in vivo
[30] = Oral bioavailability in Wistar rat at 10 mg/kg measured up to 24 hrs by LC-MS/MS analysis; type: ADME, organism-based; conditions: in vivo
[31] = Oral bioavailability in dog at 10 mg/kg measured up to 24 hrs by LC-MS/MS analysis; type: ADME, organism-based, Canis lupus familiaris; conditions: in vivo
[32] = Drug concentration in human OCI-LY3 cells xenografted SCID Beige mouse plasma at 25 mg/kg, po administered via gavage for 14 days and measured at 2 hrs post last dose by LC-MS/MS analysis; type: ADME, organism-based; conditions: time 14 day
In short: (§1)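 Xenograft-bearing mice (OCI-Ly3) were given oral doses of 25, 50, 100 or 200 mg/kg once daily. Plasma and tumor were collected 2 h after the final dose on day 15. Results are reported as mean plasma concentration (ng/mL) and mean tumor concentration (ng/g) for each dose group.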

[33] = Drug concentration in human OCI-LY3 cells xenografted SCID Beige mouse tumor at 25 mg/kg, po administered via gavage for 14 days and measured at 2 hrs post last dose by LC-MS/MS analysis; type: ADME, organism-based, Neoplasm; conditions: time 14 day, read-out: Ct; in short: as §1
[34] = Drug concentration in human OCI-LY3 cells xenografted SCID Beige mouse plasma at 50 mg/kg, po administered via gavage for 14 days and measured at 2 hrs post last dose by LC-MS/MS analysis; type: ADME, organism-based; conditions: time 14 day; in short: as §1
[35] = Drug concentration in human OCI-LY3 cells xenografted SCID Beige mouse tumor at 50 mg/kg, po administered via gavage for 14 days and measured at 2 hrs post last dose by LC-MS/MS analysis; type: ADME, organism-based, Neoplasm; conditions: time 14 day, read-out: Ct; in short: as §1
[36] = Drug concentration in human OCI-LY3 cells xenografted SCID Beige mouse plasma at 100 mg/kg, po administered via gavage for 14 days and measured at 2 hrs post last dose by LC-MS/MS analysis; type: ADME, organism-based; conditions: time 14 day; in short: as §1
[37] = Drug concentration in human OCI-LY3 cells xenografted SCID Beige mouse tumor at 100 mg/kg, po administered via gavage for 14 days and measured at 2 hrs post last dose by LC-MS/MS analysis; type: ADME, organism-based, Neoplasm; conditions: time 14 day, read-out: Ct; in short: as §1
[38] = Drug concentration in human OCI-LY3 cells xenografted SCID Beige mouse plasma at 200 mg/kg, po administered via gavage for 14 days and measured at 2 hrs post last dose by LC-MS/MS analysis; type: ADME, organism-based; conditions: time 14 day; in short: as §1
[39] = Drug concentration in human OCI-LY3 cells xenografted SCID Beige mouse tumor at 200 mg/kg, po administered via gavage for 14 days and measured at 2 hrs post last dose by LC-MS/MS analysis; type: ADME, organism-based, Neoplasm; conditions: time 14 day, read-out: Ct; in short: as §1
[40] = Fraction unbound in human OCI-LY3 cells xenografted SCID Beige mouse plasma at 200 mg/kg, po after 24 hrs by equilibrium dialysis method; type: ADME, organism-based; conditions: in vivo
In short: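 Mouse plasma protein binding is the mean of 2 determinations. It was applied to the plasma exposures at 12 and 24 h in the OCI-Ly3 PK/PD study to estimate unbound plasma levels.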

Structure (SMILES): CCC1(O)CCCN(c2nc3nc(N4CCOCC4)oc3cc2NC(=O)c2coc(-c3ccnc(C)c3)n2)C1 (stereo unspecified)
remaining at 1 h, 1 µM [1]: 91%
remaining at 1 h, 1 µM [2]: > 95%
remaining at 1 h, 1 µM [3]: > 95%
Papp A→B at 2 h, 10 µM [4]: 8.5 ×10⁻⁶ cm/s

Structure (SMILES): Cc1cc(-c2nc(C(=O)Nc3cc4oc(N5CCOCC5)nc4nc3N3CCCC(F)C3)co2)ccn1 (stereo unspecified)
remaining at 1 h, 1 µM [1]: 89%
remaining at 1 h, 1 µM [2]: 91%
remaining at 1 h, 1 µM [3]: 67%
Papp A→B at 2 h, 10 µM [4]: 15.8 ×10⁻⁶ cm/s

Structure (SMILES): Cc1cc(-c2nc(C(=O)Nc3cc4oc(N5CCOCC5)nc4nc3N3CC[C@@H](O)C3)co2)ccn1 [EMAVUSERTIB]
remaining at 1 h, 1 µM [1]: > 95%
remaining at 1 h, 1 µM [2]: > 95%
remaining at 1 h, 1 µM [3]: > 95%
C0 [5]: 7480 ng/mL
C0 [6]: 27700 ng/mL
C0 [7]: 1960 ng/mL
AUC(0-t) at 24 h [8]: 5270 ng·h/mL
AUC(0-t) at 24 h [9]: 112000 ng·h/mL
AUC(0-t) at 24 h [10]: 6060 ng·h/mL
Vd [11]: 0.661 L/kg
Vd [12]: 2 L/kg
Vd [13]: 0.5 L/kg
clearance [14]: 9.27 mL/min/kg
CL [15]: 0.4 mL/min/kg
clearance [16]: 3.1 mL/min/kg
half-life [17]: 2.6 h
t1/2 [18]: 5.3 h
half-life [19]: 2.6 h
Cmax [20]: 6620 ng/mL
Cmax [21]: 22100 ng/mL
Cmax [22]: 12800 ng/mL
AUC(0-t) at 24 h [23]: 12500 ng·h/mL
AUC(0-t) at 24 h [24]: 171000 ng·h/mL
AUC(0-t) at 24 h [25]: 86500 ng·h/mL
Tmax [26]: 0.5 h
Tmax [27]: 1.2 h
Tmax [28]: 1.17 h
bioavailability [29]: 71%
bioavailability [30]: 46%
bioavailability [31]: 100%
concentration at 336 h [32]: 5080 ng/mL
concentration at 336 h [33]: 2670 ng/g
concentration at 336 h [34]: 11600 ng/mL
concentration at 336 h [35]: 8290 ng/g
concentration at 336 h [36]: 23300 ng/mL
concentration at 336 h [37]: 17900 ng/g
concentration at 336 h [38]: 39100 ng/mL
concentration at 336 h [39]: 37000 ng/g
Cp(f) [40]: 49.3 ng/mL
Papp A→B at 2 h, 10 µM [4]: 8.9 ×10⁻⁶ cm/s

Other lines, results leading:

remaining at 1 h, 1 µM [1]: 50%
remaining at 1 h, 1 µM [2]: 68%
remaining at 1 h, 1 µM [3]: 69%
Structure (SMILES): Cc1cc(-c2nc(C(=O)Nc3cc4oc(N5CCOCC5)nc4nc3N3CCC(F)CC3)co2)ccn1

Papp A→B at 2 h, 10 µM [4]: 21.4 ×10⁻⁶ cm/s
Structure (SMILES): Nc1ccc(-c2cccc(C(=O)Nc3ccc4nc(N5CCOCC5)oc4c3)n2)cn1

remaining at 1 h, 1 µM [1]: > 95%
remaining at 1 h, 1 µM [2]: > 95%
remaining at 1 h, 1 µM [3]: 90%
Papp A→B at 2 h, 10 µM [4]: 21 ×10⁻⁶ cm/s
Structure (SMILES): O=C(Nc1cc2oc(N3CCOCC3)nc2nc1C1CC1)c1coc(N2CC[C@H](O)C2)n1

Source: ChEMBL document CHEMBL4665913, “Discovery of CA-4948, an Orally Bioavailable IRAK4 Inhibitor for Treatment of Hematologic Malignancies” (ACS Med Chem Lett, 2020)
